In experiment [1] the test system is Mus musculus. The experiment in a line: Increase in insulin-stimulated AKT serine 473 phosphorylation in ob/ob mouse liver at 40 mg/kg/day, po relative to control. Format: functional, organism-based. The essentials:
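Male ob/ob mice got 40 mg kg⁻¹ d⁻¹ by oral gavage or vehicle. After a 6 h fast under tribromoethanol anaesthesia, portal-vein insulin (2 IU kg⁻¹) or PBS was given. Liver was removed 3 min later, lysed and western-blotted for IRβ pTyr1162/1163 and AKT pSer473 against total IRβ and AKT, then quantified.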

The nature of experiment [2]: Reduction of TNF expression mouse aP2-/-R macrophage cells (re-expression of aP2) relative to control. It counts as functional, cell-based. A digest of the protocol: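 Mouse aP2⁺/⁺ and aP2-reconstituted aP2⁻/⁻ macrophage lines were grown in RPMI with FBS or 5% LPDS, with inhibitor in DMSO or vehicle. Mcp-1, Il1β, Il6 and Tnf mRNA were measured by SYBR Green qRT-PCR (annealing at 58 °C, 50 cycles), normalized to 18s rRNA and then to untreated cells. Mean ± s.e.m.; at least triplicate.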

Experiment [3] concerns Mus musculus. The experiment in a line: Effect on glycerol level in 5-week old apoE-/- C57BL/6J mouse fed on western diet and 15 mg/kg/day, po drug simultaneously in 5-11 week early intervention study. It counts as functional. The essentials: (§1)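 Male Apoe−/− mice on western diet (21% fat, 0.21% cholesterol) from 4–5 weeks of age. Oral gavage for 6 weeks from age 5 or 12 weeks; vehicle 10% 1-methyl-2-pyrrolidone, 5% cremophor EL with ethanol in water. Blood taken after 6 h fast before and after treatment. Glucose by meter; insulin by ELISA; lipids and glycerol colorimetric.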

Experiment [4] has as its system Mus musculus. The experiment in a line: Decrease in Fasn expression in liver of ob/ob mouse at 40 mg/kg/day, po. It counts as functional, organism-based. A digest of the protocol:
(§2)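 Liver from male ob/ob mice gavaged daily for 6 weeks from 8 weeks of age, n = 6 per group. mRNA measured by SYBR Green real-time PCR: 95 °C 4 min, then 50 cycles of 95 °C 15 s, 58 °C 30 s, 72 °C 30 s. Normalized to 18s rRNA.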

Experiment [5] concerns Mus musculus. As to the kind of experiment: Increase in glucose uptake in gastrocnemius muscle in ob/ob mouse at 40 mg/kg/day, po after 4 weeks by hyperinsulinemic-euglycaemic clamp studies relative to control. Format: functional, organism-based. A digest of the protocol: (§3)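 Ob/ob mice after 4 weeks of treatment, jugular catheterized 4 days earlier. Clamp with insulin at 12.5 mU kg⁻¹ min⁻¹, variable 25% glucose to hold basal glucose, and ³H-glucose at 0.1 μCi min⁻¹ with 2-¹⁴C-DG. Tissue uptake computed from the fitted plasma 2-¹⁴C-DG curve and tissue 2-¹⁴C-DG-6-phosphate content. n = 7 and 9.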

The test system of experiment [6] is Mus musculus. As to the kind of experiment: Increase in glucose uptake in epididymal fat in ob/ob mouse at 40 mg/kg/day, po after 4 weeks by hyperinsulinemic-euglycaemic clamp studies relative to control. It counts as functional, organism-based. A digest of the protocol: as §3
The subject of experiment [7] is Mus musculus. As to the kind of experiment: Decrease in Acaca expression in liver of ob/ob mouse at 40 mg/kg/day, po. Format: functional, organism-based. A digest of the protocol:
as §2

The test system of experiment [8] is Mus musculus. The experiment in a line: Effect on insulin level in 5-week old apoE-/- C57BL/6J mouse fed on western diet and 15 mg/kg/day, po drug simultaneously in 5-11 week early intervention study. It counts as functional. The essentials:
as §1

The subject of experiment [9] is Mus musculus. The experiment in a line: Effect on glucose level in 5-week old apoE-/- C57BL/6J mouse fed on western diet and administered with 15 mg/kg/day, po drug at 12 week in 12-18 week late intervention study. It counts as functional. A digest of the protocol: as §1

The source made the active and inactive calls. No cut-off for these calls is given here.

The source of these data is ChEMBL document CHEMBL1142233, “Treatment of diabetes and atherosclerosis by inhibiting fatty-acid-binding protein aP2” (2007).

For the molecule `CCc1c(-c2ccccc2)c(-c2ccccc2)nn1-c1ccccc1-c1cccc(OCC(=O)O)c1`, the result (in the experiment with Mus musculus [1]; in experiment [2]; with Mus musculus [4]; in the experiment with Mus musculus [5]; in the experiment with Mus musculus [6]; with Mus musculus [7]) was Active. For the same molecule, the Activity with Mus musculus [3] was determined as 2.31 mM; in the experiment with Mus musculus [8] it was 0.5 ng/mL; in the experiment with Mus musculus [9] it was 147.2 mg/dL.
